Reference: ChEMBL document CHEMBL1132207, “Homology modeling of gelatinase catalytic domains and docking simulations of novel sulfonamide inhibitors” (J Med Chem, 1999)
pIC50: −log10 of the molar value.

Experiments:
[1] = biological target: 72 kDa type IV collagenase (Homo sapiens, UniProt P08253)
[2] = biological target: Matrix metalloproteinase-9 (Homo sapiens, UniProt P14780); experiment: Inhibitory activity against Matrix metalloprotease-9 (concentration required for 50% inhibition of enzyme activity)
Summary of the method: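 Substrate added from a 1 mM DMSO stock, reaction 60 min, stopped with 3% acetic acid. Fluorescence read at ex 320/em 405 nm. Mean of two assays; IC50 taken as 50% inhibition.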

Sequence of 72 kDa type IV collagenase (P08253 whole entry): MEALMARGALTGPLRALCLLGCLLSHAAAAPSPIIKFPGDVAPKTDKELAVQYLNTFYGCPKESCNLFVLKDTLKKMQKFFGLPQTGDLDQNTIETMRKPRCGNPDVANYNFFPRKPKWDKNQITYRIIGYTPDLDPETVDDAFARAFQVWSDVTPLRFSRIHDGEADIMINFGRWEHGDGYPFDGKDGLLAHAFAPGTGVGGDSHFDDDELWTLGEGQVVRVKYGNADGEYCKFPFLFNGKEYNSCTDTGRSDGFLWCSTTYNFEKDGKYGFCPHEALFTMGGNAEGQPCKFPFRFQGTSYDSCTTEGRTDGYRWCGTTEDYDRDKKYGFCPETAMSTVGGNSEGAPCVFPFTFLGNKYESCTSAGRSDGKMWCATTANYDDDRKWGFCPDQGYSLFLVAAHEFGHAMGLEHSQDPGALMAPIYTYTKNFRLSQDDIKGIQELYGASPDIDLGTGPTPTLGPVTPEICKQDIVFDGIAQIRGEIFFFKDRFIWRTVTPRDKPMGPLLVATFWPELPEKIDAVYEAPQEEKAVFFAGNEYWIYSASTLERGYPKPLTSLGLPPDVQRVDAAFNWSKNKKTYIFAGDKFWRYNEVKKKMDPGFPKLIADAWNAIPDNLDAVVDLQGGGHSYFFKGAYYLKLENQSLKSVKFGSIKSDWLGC
Sequence of Matrix metalloproteinase-9 (P14780 whole entry): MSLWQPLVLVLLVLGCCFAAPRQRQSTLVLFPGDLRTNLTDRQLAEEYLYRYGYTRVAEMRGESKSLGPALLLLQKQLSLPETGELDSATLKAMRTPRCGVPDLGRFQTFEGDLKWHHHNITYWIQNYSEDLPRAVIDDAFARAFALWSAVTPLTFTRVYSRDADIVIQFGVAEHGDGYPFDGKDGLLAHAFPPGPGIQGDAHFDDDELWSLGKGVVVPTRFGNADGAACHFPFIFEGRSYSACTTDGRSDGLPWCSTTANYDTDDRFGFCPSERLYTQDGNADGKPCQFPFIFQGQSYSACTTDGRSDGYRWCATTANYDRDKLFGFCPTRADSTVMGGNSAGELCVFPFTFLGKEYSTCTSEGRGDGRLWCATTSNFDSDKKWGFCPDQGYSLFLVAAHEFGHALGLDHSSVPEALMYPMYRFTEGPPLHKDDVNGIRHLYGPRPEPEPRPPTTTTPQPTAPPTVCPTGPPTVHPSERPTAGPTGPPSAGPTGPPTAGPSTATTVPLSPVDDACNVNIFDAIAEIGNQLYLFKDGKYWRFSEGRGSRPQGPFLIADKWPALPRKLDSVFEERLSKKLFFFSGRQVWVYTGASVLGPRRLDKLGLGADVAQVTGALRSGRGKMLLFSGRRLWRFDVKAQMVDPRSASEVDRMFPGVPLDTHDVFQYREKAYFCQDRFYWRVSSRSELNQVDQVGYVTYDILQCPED

| pIC50 [1] | pIC50 [2] | SMILES |
| --- | --- | --- |
| 8.23 | 7.62 | Cc1ccc(C#Cc2ccc(S(=O)(=O)N[C@@H](C(=O)O)C(C)C)s2)cc1 |
| 5.15 | < 4.70 | O=C(O)[C@@H](Cc1ccccc1)NS(=O)(=O)c1ccc(Br)cc1 |
| – | 7.14 | CC(C)[C@@H](NS(=O)(=O)c1ccc(-c2nnn(-c3ccccc3)n2)cc1)C(=O)O |
| – | 5.64 | O=C(O)[C@@H](Cc1c[nH]c2ccccc12)NS(=O)(=O)c1ccc(C#Cc2ccc(Oc3ccccc3)cc2)s1 |
| – | 5.57 | CCCCc1ccc(C#Cc2ccc(S(=O)(=O)N[C@H](Cc3c[nH]c4ccccc34)C(=O)O)s2)cc1 |
| 8.32 | 8.36 | CCc1ccc(C#Cc2ccc(S(=O)(=O)N[C@@H](C(=O)O)C(C)C)s2)cc1 |
| – | 8.02 | Cc1ccc(C#Cc2ccc(S(=O)(=O)N[C@H](Cc3c[nH]c4ccccc34)C(=O)O)s2)cc1 [S-3304] |
| – | 8.14 | CCc1ccc(C#Cc2ccc(S(=O)(=O)N[C@H](Cc3c[nH]c4ccccc34)C(=O)O)s2)cc1 |
| – | 6.06 | CC(C)[C@H](C(=O)O)N(C)S(=O)(=O)c1ccc(-c2nnn(-c3ccccc3)n2)cc1 |
| – | 5.57 | O=C(O)[C@@H](Cc1ccccc1)NS(=O)(=O)c1ccc(-c2ccccc2)cc1 |
| 7.74 | 6.59 | CC(C)[C@@H](NS(=O)(=O)c1ccc(C#Cc2ccc(Oc3ccccc3)cc2)s1)C(=O)O |
| 6.30 | < 4.70 | O=C(O)[C@@H](Cc1c[nH]c2ccccc12)NS(=O)(=O)c1ccc2ccccc2c1 |
| – | < 4.70 | O=C(N[C@H](Cc1ccccc1)C(=O)O)c1ccc(-c2ccccc2)cc1 |
| 7.09 | 5.77 | Cc1ccccc1C#Cc1ccc(S(=O)(=O)N[C@H](Cc2c[nH]c3ccccc23)C(=O)O)s1 |
| 8.33 | 6.68 | CCCCOc1ccc(C#Cc2ccc(S(=O)(=O)N[C@@H](C(=O)O)C(C)C)s2)cc1 |
| – | 5.70 | CCCCOc1ccc(C#Cc2ccc(S(=O)(=O)N[C@H](Cc3c[nH]c4ccccc34)C(=O)O)s2)cc1 |
| 8.36 | 7.92 | O=C(O)[C@@H](Cc1ccccc1)NS(=O)(=O)c1ccc(-c2ccc(-c3ccccc3)cc2)cc1 |
| 7.48 | 5.72 | COc1ccc(C#Cc2ccc(S(=O)(=O)N[C@H](Cc3c[nH]c4ccccc34)C(=O)O)cc2[N+](=O)[O-])cc1 |
| 7.70 | 6.47 | O=C(O)[C@@H](Cc1ccccc1)NS(=O)(=O)c1ccc(C#Cc2ccccc2)cc1 |
| < 4.70 | < 4.70 | O=C(O)[C@@H](Cc1c[nH]c2ccccc12)NS(=O)(=O)c1cccc2ccccc12 |
| 8.27 | 6.68 | CCCCc1ccc(C#Cc2ccc(S(=O)(=O)N[C@@H](C(=O)O)C(C)C)s2)cc1 |
| 9.19 | 8.09 | COc1ccc(C#Cc2ccc(S(=O)(=O)N[C@H](Cc3c[nH]c4ccccc34)C(=O)O)cc2)cc1 |
